p47phox inh – inhibitors of human p47phox binding; P14598; p47phox/p22phox peptide binding, fluorescence polarization, 2 h; inhibition, % at 24.7 µM; 0.53% of 220,000 active; AID 1274
RBBP9 inhibitor – human RBBP9 hydrolase inhibition; inhibition, % at 7.94 µM; recombinant RBBP9, FP-Rh probe fluorescence polarization; O75884; 0.2% of 220,000 active;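 active = inhibition above the campaign mean of all tested compounds plus 3 SD, cut at about 14% in these data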
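System: RBBP9 protein | Quantity: 2.5 µM RBBP9 dispensing solution, before mixing | Reagent: FP-Rh probe, 375 nM dispensing solution | Timing: Enzyme-compound preincubation 30 min, then probe labeling 45 min, 25 °C | Measured by: Fluorescence polarization | Read-out: % inhibition | Replication: One well per compound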
Wee1 stabilizer – human Wee1 degradation inhibition, primary screen. HeLa Luc-Wee1K328M stability, luciferase luminescence; 100% = proteasome inhibitor MG132 effect. reporter increase, % at 5 µM. 1.2% of 220,000 active;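 active = activation above the mean of all tested compounds plus 3 SD, set per screening run, cut at about 8.8% in these data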;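 note: cells exposed to compound for 20 h before luminescence read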
14-3-3 Bad inh – disrupts binding of bovine 14-3-3 zeta to phospho-Bad peptide | TR-FRET 14-3-3zeta/Dy647-pBad peptide displacement, 1 h | 0.71% of 220,000 active | inhibition, % at 21.7 µM | P63103;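 active = inhibition above about 70%, limit read from the data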
eIF4E-4G inh – blocks eIF4E binding to eIF4G; 0.37% of 220,000 active; TR-FRET eIF4E-eIF4GI(517-606) binding, 2 h; inhibition, % at 21.7 µM
Target sequence (P63073 whole entry, looked up): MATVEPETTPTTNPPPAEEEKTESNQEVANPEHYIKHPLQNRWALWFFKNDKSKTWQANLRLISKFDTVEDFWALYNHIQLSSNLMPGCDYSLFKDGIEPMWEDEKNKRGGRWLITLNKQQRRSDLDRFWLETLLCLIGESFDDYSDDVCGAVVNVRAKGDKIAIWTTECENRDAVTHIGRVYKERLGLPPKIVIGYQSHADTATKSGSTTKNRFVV
Target sequence (Q04637 whole entry, looked up): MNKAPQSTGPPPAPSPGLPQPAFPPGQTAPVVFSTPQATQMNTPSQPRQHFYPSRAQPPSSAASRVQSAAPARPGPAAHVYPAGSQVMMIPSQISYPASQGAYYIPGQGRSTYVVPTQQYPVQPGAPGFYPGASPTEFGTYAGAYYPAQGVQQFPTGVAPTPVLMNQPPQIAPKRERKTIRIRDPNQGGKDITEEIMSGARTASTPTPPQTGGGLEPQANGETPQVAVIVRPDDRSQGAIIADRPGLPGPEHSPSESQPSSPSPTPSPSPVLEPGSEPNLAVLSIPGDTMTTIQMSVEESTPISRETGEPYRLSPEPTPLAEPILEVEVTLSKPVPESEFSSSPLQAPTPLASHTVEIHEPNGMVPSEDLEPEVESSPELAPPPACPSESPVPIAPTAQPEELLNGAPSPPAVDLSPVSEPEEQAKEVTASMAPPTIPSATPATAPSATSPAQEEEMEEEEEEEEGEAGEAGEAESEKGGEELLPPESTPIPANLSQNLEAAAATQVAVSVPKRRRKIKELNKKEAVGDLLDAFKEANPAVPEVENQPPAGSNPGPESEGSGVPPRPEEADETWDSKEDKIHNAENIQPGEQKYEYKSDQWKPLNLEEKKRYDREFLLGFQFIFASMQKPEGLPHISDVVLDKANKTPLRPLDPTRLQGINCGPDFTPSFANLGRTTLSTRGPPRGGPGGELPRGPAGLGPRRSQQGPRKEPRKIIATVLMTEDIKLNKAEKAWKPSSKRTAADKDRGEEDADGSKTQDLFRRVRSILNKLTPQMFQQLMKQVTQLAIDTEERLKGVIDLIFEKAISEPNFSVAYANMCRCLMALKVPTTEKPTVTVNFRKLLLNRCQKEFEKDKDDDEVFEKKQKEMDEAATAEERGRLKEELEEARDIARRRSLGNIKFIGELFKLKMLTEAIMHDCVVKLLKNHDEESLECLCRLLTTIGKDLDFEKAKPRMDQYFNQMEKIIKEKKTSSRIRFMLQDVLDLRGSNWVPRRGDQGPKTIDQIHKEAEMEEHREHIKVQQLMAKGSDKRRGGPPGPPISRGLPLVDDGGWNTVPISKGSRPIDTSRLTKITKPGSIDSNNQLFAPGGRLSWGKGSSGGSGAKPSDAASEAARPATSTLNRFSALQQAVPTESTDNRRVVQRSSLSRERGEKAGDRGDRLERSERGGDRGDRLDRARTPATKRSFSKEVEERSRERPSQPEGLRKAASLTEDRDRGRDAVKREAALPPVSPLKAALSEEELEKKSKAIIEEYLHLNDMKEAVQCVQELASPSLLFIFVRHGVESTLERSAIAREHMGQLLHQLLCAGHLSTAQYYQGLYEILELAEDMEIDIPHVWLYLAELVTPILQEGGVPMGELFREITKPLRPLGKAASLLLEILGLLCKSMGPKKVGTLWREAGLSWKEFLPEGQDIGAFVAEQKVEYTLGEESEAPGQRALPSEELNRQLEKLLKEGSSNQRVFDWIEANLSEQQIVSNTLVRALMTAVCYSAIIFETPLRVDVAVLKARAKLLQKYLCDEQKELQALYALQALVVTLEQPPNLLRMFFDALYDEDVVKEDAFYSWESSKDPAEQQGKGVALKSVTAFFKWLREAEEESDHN
Hits are given with their value; – = inactive; [ ] = another dose, or the depositor's remark. This is a sample that favours compounds with a hit; in the whole collection about 2.8% have one here.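 Rule for the calls, unless noted: active = inhibition above about 30% (limit read from the data); inactive = the rest.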

SMILES	p47phox inh	RBBP9 inhibitor	Wee1 stabilizer	14-3-3 Bad inh	eIF4E-4G inh
CCn1cc(S(=O)(=O)Nc2cc(F)ccc2C)cn1	–	–	–	92	–
CC(=O)NC(Cc1ccccc1F)C(=O)NC1CCN(C(=O)c2cnccn2)CC1 (stereo unspecified)	–	–	–	–	–
Clc1ccc(/C=N/Nc2ncnc3ccccc23)cc1Cl	–	–	–	–	–
CCOc1ccc(C(=O)NC(=S)Nc2cccc(S(=O)(=O)NC3=NCCC3)c2)cc1	–	–	9.5	–	–
CC1(c2ccccc2Cl)NC(=O)N(CC(=O)NCc2ccco2)C1=O (stereo unspecified)	–	–	–	–	–
CN(C)CCCn1c(SCC(=O)Nc2nc(-c3cccc(Br)c3)cs2)nc2ccccc2c1=O	76	–	–	–	–
Cc1c(Cl)cccc1NC(=O)CC1Sc2ccccc2NC1=O (stereo unspecified)	–	–	–	–	–
COc1ccc(OCC(=O)NNC(=O)c2cccnc2)cc1	–	–	–	92	–
CC1CC(C)CN(C(=O)Cn2cc(C=O)c3ccccc32)C1 (stereo unspecified)	–	–	–	83	–
Cn1cccc1/C=C1\SC(=S)N(NC(=O)c2ccccc2)C1=O	–	–	9.0	–	–
Cc1cccc(-n2cnc(C(=O)NC3CCCCCC3)c2)n1	–	–	–	–	30
Cn1c(=O)c2cc(S(=O)(=O)Nc3ccc4c(c3)OCO4)ccc2n(C)c1=O	65	–	–	–	–
CCOC(=O)C1CCCN(c2ncnc3c2oc2ccccc23)C1 (stereo unspecified)	–	–	–	83	–
O=C(COC(=O)c1ccccn1)Nc1cccc(Cl)c1	36	–	–	–	–
CCOC(=O)C1CCN(c2c(C(=O)c3ccccc3)cnc3ccc(Cl)cc23)CC1	–	–	–	–	–
Cc1ccc(N=C(N)N=C(N)N)c(C)c1	–	–	–	–	–
OCCC1CN(Cc2cccc(-c3ccco3)c2)CCN1Cc1ccsc1 (stereo unspecified)	–	–	–	–	–
O=C(O)CCCN1C(=O)C(=O)/C(=C(/O)c2ccccc2)C1/C=C/c1ccccc1 (stereo unspecified)	–	–	–	–	–
COc1ccc(NC(=O)Cn2cnc3sc(C)c(S(=O)(=O)N4CCOCC4)c3c2=O)c(OC)c1	–	–	–	–	–
CCCN1CCN(C(=O)CCCNC(=O)Cn2cnc3sc(C)c(C)c3c2=O)CC1	–	–	–	–	35.9[fluorescence artefact?]
COC(=O)c1cc(C(=O)OC)n(Cc2ccc(C)cc2)c1C	–	–	–	–	–
O=C(NCCO)Nc1ccc2nc(-c3ccco3)c(-c3ccco3)nc2c1	–	15	–	80	62
O=C(OCC(=O)c1ccc(Cl)cc1Cl)c1ccc2c(c1)C(=O)N(c1cccc3ncccc13)C2=O	–	–	–	–	–
O=C(Nc1ccc(Cl)cc1)c1cccs1	–	–	–	–	–
CCOC(=O)c1c(-c2ccc(OC)c(OC)c2)csc1NC(=O)C1CCCO1 (stereo unspecified)	–	–	–	–	–
SMILES	p47phox inh	RBBP9 inhibitor	Wee1 stabilizer	14-3-3 Bad inh	eIF4E-4G inh
COc1ccc(OCc2nnc(SCC(=O)N(C)Cc3ccccc3)n2N)cc1	–	–	–	–	–
Cc1cccc(C2c3[nH]c4ccccc4c3CCN2Cc2cnn(-c3ccc(F)cc3)c2)n1 (stereo unspecified)	–	–	–	–	–
COc1cccc(-c2nc(-c3ccc(NC(=O)c4cccs4)cc3)no2)c1	–	–	–	–	–
COC(=O)C1=C(C)N(CCc2ccc(OC)cc2)C(=O)C1	92	–	–	–	–
O=C(CSc1ncnc2[nH]ncc12)Nc1nc(-c2ccc(F)c(F)c2)cs1	–	–	–	74	–
CCn1cc(S(=O)(=O)Nc2ccc3c(c2)OCCO3)cn1	–	–	–	–	–
COc1ccccc1OC1OC2COC(c3ccco3)OC2C(O)C1NC(C)=O (stereo unspecified)	–	–	9.1	–	–
CN(C)CCNC(=O)/C(=C/c1ccc(-c2ccc(Cl)cc2Cl)o1)NC(=O)c1ccccc1	32	–	–	–	–
CCOc1ccc2c(c1)nc(SCC(=O)c1cccs1)n2C	–	–	–	72.7	–
CC1CC(C)CN(CC(C)(C)NS(=O)(=O)c2ccccc2)C1 (stereo unspecified)	–	–	–	77	–
COc1ccc(C(=O)COC(=O)c2ccc(OC)c(OC)c2)cc1OC	95.9	–	–	–	–
Cc1nc2c(C#N)c[nH]n2c(=O)c1CCO	–	–	–	–	–
COc1ccc(-n2c(N)c(C(=O)NCC3CCCO3)sc2=S)cc1 (stereo unspecified)	–	–	10	–	–
CO[C@@]1(NC(=O)Cc2cccs2)C(=O)N2C(C(=O)O)=C(COC(N)=O)CS[C@@H]21	–	–	10	73	–
CCCCCCCc1c(O)nc(SCCN2CCOCC2)[nH]c1=O	–	–	–	–	–
Cc1ccc(NS(=O)(=O)c2ccc(C(=O)NCC3CCCO3)cc2)cc1 (stereo unspecified)	–	–	11	–	–
COC(=O)CSc1nnc(CNS(=O)(=O)c2ccc(C)cc2)n1C	–	–	–	–	–
CCOc1ccc(C(=O)NCC(=O)OCC(=O)Nc2ccccc2OC)cc1	–	–	–	–	–
COc1ccc(CNC(=O)COc2ccc(C(=O)c3ccc(F)cc3)cc2)cc1	–	–	–	–	–
Cn1cc(S(=O)(=O)Nc2ccc3c(c2)OCCO3)cn1	–	–	–	89	–
Cc1ccc(N2CC(=O)Nc3c(sc4nc(C)cc(C)c34)C2=O)cc1	–	–	–	–	–
COc1cc(-c2ccc(NC(=O)NC3CC3)c(OC)c2)ccc1NC(=O)NC1CC1	–	–	–	–	–
Cc1ccc(S(=O)(=O)N2CCC(NC(=O)OC(C)C)CC2)cc1	–	–	–	–	–
Cc1ccc(C)c(N2C(=O)c3cc(N4CCOCC4)c([N+](=O)[O-])cc3C2=O)c1	–	–	–	–	–
c1ccc2c(CSc3nnc(-c4ccncc4)o3)cccc2c1	–	–	–	78	–
SMILES	p47phox inh	RBBP9 inhibitor	Wee1 stabilizer	14-3-3 Bad inh	eIF4E-4G inh
O=C(C1=C[C@H](c2coc3ccccc3c2=O)C[C@H](OCc2ccc(CO)cc2)O1)N1CCN(Cc2ccc3c(c2)OCO3)CC1	–	–	–	–	–
COc1ccc(Cl)cc1NC(=O)C(C)N1CCN(C/C=C/c2ccccc2)CC1 (stereo unspecified)	–	–	–	76	–
Cc1ccc(C2=NN(CCC(=O)NCCC(C)C)C(=O)CC2)cc1	–	–	–	–	–
N#Cc1c(NCCN)nc(-c2ccccc2)c2c1CCCC2	42	–	–	–	–
O=C1CC(N2CCN(Cc3ccc4c(c3)OCO4)CC2)C(=O)N1c1cccc(Cl)c1 (stereo unspecified)	–	–	–	–	66
Cc1ccc(C(=O)NCC(=O)OCC(=O)N2CCCc3ccccc32)cc1	–	–	–	–	–
CC[N+](C)(C)CC/C=C1/c2ccccc2Sc2ccc(Cl)cc21	–	–	–	–	86
c1cncc(-c2nc(-c3ccco3)cs2)c1	–	–	–	73	–
Cn1ccnc1C(=O)c1ccc(NN)c([N+](=O)[O-])c1	–	–	–	–	–
Nc1ccc(C2=Nc3cccc4cccc(c34)N2)cc1	–	–	–	–	–
